The structures appear in SMILES notation. pIC50, pKd: −log10 of the molar value. Calls of active or inactive are those of the source. The calls are words filed in the database; no cut-off is given here.

Data set [1] deals with Plasmodium falciparum. Nature of the data set: Antiplasmodial activity after 48 hrs against chloroquine-sensitive Plasmodium falciparum NF54 by [3H]hypoxanthine uptake. The data set is classed as functional, organism-based. Summed up: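 Ring-stage cultures were synchronized with 5% d-sorbitol. At 0.5 to 1% parasitemia they were grown in multiwell plates (200 μl/well) across a range of concentrations, with chloroquine as positive control. After 48 h, [3H]hypoxanthine (0.7 μCi/well) was added and culture continued 48 h. Parasites were washed in PBS, dissolved in 3 N NaOH (37°C, 6 h) and counted by β-counter. IC50 reported as mean ± SEM.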

Data set [2] concerns Plasmodium falciparum. Nature of the data set: Antiplasmodial activity as increased heme accumulation after 48 hrs against chloroquine-sensitive Plasmodium falciparum NF54 at 10-100 uM by spectrophotometry. In kind it is functional, organism-based. In outline:
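Cultures were exposed to a range of concentrations for 48 h, then pelleted and washed in PBS. Each pellet was solubilized in 1 ml concentrated formic acid. Heme was read at 398 nm (ε = 1.56 × 10^5 M−1 cm−1) and expressed as nmol/mg cell protein.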

Data set [3] deals with Plasmodium falciparum. Kind of data set: Induction of oxidative stress as decreased glutathione after 48 hrs in chloroquine-sensitive Plasmodium falciparum NF54 by TCA assay. The data set is classed as functional, organism-based. In outline:
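Parasites at 4% parasitemia were treated 48 h, then isolated and sonicated in 20 mM ice-cold EDTA. The lysate was deproteinized with equal-volume 10% TCA, and the supernatant mixed with 0.8 M Tris-HCl pH 9 containing 20 mM DTNB. A412 was read against a GSH standard and expressed as % of control.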

For data set [4], the system named is Plasmodium falciparum. Kind of data set: Induction of oxidative stress as lipid peroxide formation after 48 hrs in chloroquine-sensitive Plasmodium falciparum NF54. The data set is classed as functional, organism-based. Summed up:
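Ring-synchronized culture (4% parasitemia) was treated 48 h, and parasites were isolated and lysed in PBS. Lysate was heated with TCA–thiobarbituric acid in 1 N HCl at 100°C for 15 min, cooled and centrifuged. A535 of the supernatant was read against a tetraethoxypropane standard, expressed as nmol/mg lysate protein.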

Data set [5] concerns Plasmodium falciparum. Kind of data set: Induction of oxidative stress as increased H2O2 formation after 48 hrs in chloroquine-sensitive Plasmodium falciparum NF54 by spectrofluorimetry. In kind it is functional, organism-based. In outline:
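Parasites at 4% parasitemia were treated 48 h, then loaded 30 min with 10 μM 2′,7′-dichlorofluorescein diacetate. They were isolated and lysed by mild sonication at 4°C. Dichlorofluorescein fluorescence was read at ex 502/em 523 nm and expressed as intensity/mg lysate protein.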

Data set [6] relates to Plasmodium falciparum. Nature of the data set: Induction of oxidative stress as increased hydroxyl radical formation after 48 hrs in chloroquine-sensitive Plasmodium falciparum NF54 by fast blue BB assay. In kind it is functional, organism-based. In outline:
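Ring/early-trophozoite culture (2% parasitemia) was grown 48 h with compound plus 20 μl of 25% DMSO as ·OH trap, re-dosed at each daily medium change; a parasite-only control had neither. Isolated parasites were lysed in water, and methanesulfinic acid from the DMSO–·OH reaction was extracted for quantitation.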

The subject of data set [7] is Plasmodium yoelii. Nature of the data set: Antiplasmodial activity as decreased mitochondrial transmembrane potential after 1 hrs against multi drug-resistant Plasmodium yoelii trophozoite infected Swiss mice (Mus musculus) erythrocytes at 10 uM by JC1 uptake. In kind it is functional, organism-based.
Data set [8] relates to Plasmodium falciparum. Nature of the data set: Antiplasmodial activity after 48 hrs against chloroquine-sensitive Plasmodium falciparum NF54 by [3H]hypoxanthine uptake in presence of PBN. The data set is classed as functional, organism-based. Summed up:
(§1)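 Cultures at 4% parasitemia received test compound at 40 μM for 48 h, plus the ·OH scavenger PBN (40 mM) or mannitol (10 mM). Growth was read as [3H]hypoxanthine incorporation, β-counting, n = 6, mean ± SEM.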

For data set [9], the system named is Plasmodium falciparum. Nature of the data set: Antiplasmodial activity after 48 hrs against chloroquine-sensitive Plasmodium falciparum NF54 by [3H]hypoxanthine uptake in presence of mannitol. In kind it is functional, organism-based. Summed up:
as §1

Data set [10] has as its system Plasmodium falciparum. Kind of data set: Antiplasmodial activity as parasite growth after 24 hrs against chloroquine-sensitive Plasmodium falciparum NF54 infected human B+ erythrocytes at <40 uM 24 hrs preinfection by [3H]hypoxanthine uptake. The data set is classed as functional, organism-based. Summed up:
(§2)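 Uninfected human B+ RBC at 5% hematocrit were preincubated 24 h in CRPMI with compound up to 40 μM; DMSO served as control. Cells were washed three times, then inoculated with trophozoite-rich parasitized RBC (4 to 5% parasitemia). After one intraerythrocytic cycle, [3H]hypoxanthine (0.7 μCi/well) was added for 24 h. Cells were filter-harvested and counted (cpm), n = 6.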

Data set [11] concerns MCF7. Nature of the data set: Cytotoxicity against human MCF7 cells assessed as cell viability at 10 to 1000 uM after 24 hrs by MTT assay. In kind it is cell-based. As to conditions: mcf7, 24 h. For orientation: Tetrazolium dyes change colour on reduction, which living cells bring about.
The test system of data set [12] is Plasmodium yoelii. Kind of data set: Antiplasmodial activity as reduced parasitaemia at day 4 against multi drug-resistant Plasmodium yoelii infected BALB/c mice (Mus musculus) at 10 mg/kg intraperitoneal dose 6 hrs post infection and daily for 3 days by Giemsa stain. The data set is classed as functional. More on the design: scale not given: the % may be the effect or the level left. Summed up: (§3)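 BALB/c mice (22 ± 2 g), five per group, infected intraperitoneally on day 0 with 10^5 parasitized RBC of P. yoelii resistant to chloroquine, mefloquine and halofantrine. Dosing was intraperitoneal in groundnut oil (0.2 ml), starting 6 h after inoculation and given once daily on days 0–3. Parasitemia was read on Giemsa thin smears on day 4. Group means gave % suppression [(C−T)/C]×100 against vehicle controls; α-β-arteether served as the positive control.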

Data set [13] deals with Plasmodium yoelii. Kind of data set: Antiplasmodial activity as reduced parasitaemia at day 4 against multi drug-resistant Plasmodium yoelii infected BALB/c mice (Mus musculus) at 25 mg/kg intraperitoneal dose 6 hrs post infection and daily for 3 days by Giemsa stain. The data set is classed as functional. More on the design: scale not given: the % may be the effect or the level left. Summed up: as §3

Data set [14] deals with Plasmodium yoelii. Nature of the data set: Antiplasmodial activity as reduced parasitaemia at day 4 against multi drug-resistant Plasmodium yoelii infected BALB/c mice (Mus musculus) at 50 mg/kg intraperitoneal dose 6 hrs post infection and daily for 3 days by Giemsa stain. In kind it is functional. More on the design: scale not given: the % may be the effect or the level left. Summed up: as §3

In data set [15] the target is T1, Histidine-rich protein PFHRP-II (Plasmodium falciparum) (UniProt P05227).
T1 sequence (whole entry): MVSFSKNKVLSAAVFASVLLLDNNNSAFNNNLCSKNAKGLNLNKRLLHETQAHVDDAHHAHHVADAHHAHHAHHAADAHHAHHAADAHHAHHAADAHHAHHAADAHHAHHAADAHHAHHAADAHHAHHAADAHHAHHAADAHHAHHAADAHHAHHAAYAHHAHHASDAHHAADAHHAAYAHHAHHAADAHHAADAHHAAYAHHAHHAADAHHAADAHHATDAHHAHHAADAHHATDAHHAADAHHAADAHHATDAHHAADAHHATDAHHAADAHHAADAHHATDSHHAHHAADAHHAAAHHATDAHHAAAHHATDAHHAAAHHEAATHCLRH
Kind of data set: Inhibition of hemozoin formation after 48 hrs against chloroquine-sensitive Plasmodium falciparum NF54 at 10 to 100 uM by spectrophotometry. In kind it is functional. Summed up:
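Ring-synchronized culture (5% parasitemia, sorbitol) was treated 48 h across a concentration range. Parasites were saponin-isolated and sonicated, and the pellet washed in 2% SDS. It was digested with proteinase K (2 μg/ml, 37°C overnight), treated with 6 M urea for 3 h, and washed in SDS. Hemozoin was dissolved in 20 mM NaOH/2% SDS and read at 400 nm.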

Data set [16] relates to MCF7. Nature of the data set: Cytotoxicity against human MCF7 cells assessed as cell viability after 24 hrs by MTT assay. In kind it is cell-based. As to conditions: MCF7, 24 h.
Data set [17] relates to Plasmodium falciparum. Kind of data set: Antiplasmodial activity as parasite invasion after 24 hrs against chloroquine-sensitive Plasmodium falciparum NF54 infected human B+ erythrocytes at <40 uM 24 hrs preinfection by [3H]hypoxanthine uptake. The data set is classed as functional, organism-based. In outline:
as §2

In data set [18] the target is T2, Histidine-rich protein PFHRP-II (Plasmodium falciparum, UniProt P05227).
T2 sequence (P05227 whole entry): T1 sequence (whole entry)
Kind of data set: Inhibition of hemozoin formation after 48 hrs in chloroquine-sensitive Plasmodium falciparum NF54. In kind it is functional. In outline: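 P. falciparum NF54 culture (5% parasitemia) was ring-synchronized with 5% d-sorbitol, then exposed to graded drug concentrations for 48 h. Parasites were freed with saponin, sonicated and washed with 2% SDS. The pellet was digested overnight at 37°C with proteinase K (2 μg/ml) in Tris/SDS/CaCl2 and treated with 6 M urea for 3 h. After further SDS washes, hemozoin was dissolved in 20 mM NaOH/2% SDS and read at 400 nm.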

The target of data set [19] is Heme. Nature of the data set: Binding affinity to heme by optical difference spectroscopy. Summed up: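 Heme in 100 mM acetate buffer pH 5.2 at 25 ± 1°C, 1-cm quartz cell, was titrated with successive additions of compound (5 to 40 μM). Soret and difference spectra were recorded after each addition. KD came from a double-reciprocal plot of 1/ΔA362 against 1/[ligand]; mean ± SEM.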

Data set [20] in a line: Selectivity index ratio of IC50 for human MCF7 cells to IC50 for chloroquine-sensitive Plasmodium falciparum NF54. The data set is classed as functional. In outline: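 Selectivity index = MCF-7 MTT IC50 divided by P. falciparum NF-54 [3H]hypoxanthine-uptake IC50.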
Data set [21] relates to Plasmodium yoelii. Nature of the data set: Antiplasmodial activity as reduced parasitaemia at day 4 against multi drug-resistant Plasmodium yoelii infected BALB/c mice (Mus musculus) at 100 mg/kg intraperitoneal dose 6 hrs post infection and daily for 3 days by Giemsa stain. The data set is classed as functional. More on the design: scale not given: the % may be the effect or the level left. In outline: as §3

The target of data set [22] is Plasmodium yoelii. Nature of the data set: Inhibition of hemozoin formation after 48 hrs in multi drug-resistant Plasmodium yoelii.

`COc1ccc(C(Sc2ccc3ccccc3c2)c2cccnc2)cc1` (stereo not drawn): the pIC50 in data set [1] was 5.40; in [16], 3.19. Also, the result in [2] and in data set [7] was Active. Besides, the Activity result in [3] was “Dose-dependent effect”; in data set [4] it was “Dose-dependent effect”; in data set [5], “Dose-dependent effect”; in [6], “Dose-dependent effect”; in data set [11] it was “Non-toxic”; in [12], 40%. Moreover, the Activity is 65% in data set [13], 85% in data set [14] and “Dose-dependent effect” in data set [15]. Further, the result in [8], in data set [9], in data set [10] and in data set [17] was inactive.
For the compound `COc1ccc(C(Sc2ccccc2C)c2cccnc2)cc1` (stereo not drawn), the negative logarithm of the IC50 (pIC50) in [18] is 4.80; in data set [1] it was 5.10; in [16], 3.00; in data set [22], 4.59. In data set [19], this compound had a pKd of 4.59. The result in data set [2] was Active. The Activity result in data set [3] is “Dose-dependent effect”; in data set [4], “Dose-dependent effect”; in data set [5], “Dose-dependent effect”; in data set [6], “Dose-dependent effect”; in data set [11], “Non-toxic”; in data set [13], 30%. For the same compound, the Activity is 50% in data set [14], 80% in [21] and “Dose-dependent effect” in [15]. In addition, in data set [10], the outcome was inactive. Further, the “Ratio IC50” value in [20] was determined as 125.
`COc1ccc(C(Sc2ccccc2)c2cccnc2)cc1` (stereo not drawn): the pIC50 was 4.96 in data set [18], 5.30 in data set [1], 3.00 in data set [16] and 4.74 in data set [22]. This compound also showed a pKd in data set [19] of 4.70. For the same compound, the “%max” value in data set [2] is “Active”. The Activity result in data set [3] was “Dose-dependent effect”; in data set [4], “Dose-dependent effect”; in [5], “Dose-dependent effect”; in [6] it was “Dose-dependent effect”; in data set [11], “Non-toxic”; in data set [12] it was 20%. For the same compound, the Activity in data set [13] is 30%; in [14] it was 60%; in data set [15] it was “Dose-dependent effect”. Besides, the “Ratio IC50” value in data set [20] was found to be 200.
Turning to `COc1ccc(C(Sc2ccc(C)cc2)c2ccccn2)cc1` (stereo not drawn), in [1], the pIC50 is 4.70.
Turning to `CCCCCC[C@H]1C(=O)O[C@H](C)[C@H](NC(=O)c2cccc(NC=O)c2O)C(=O)O[C@@H](C)[C@@H]1OC(=O)CC(C)C`, the outcome in data set [7] was Active.
Turning to `COc1ccc(C(Sc2ccc(C)cc2)c2cccnc2)cc1` (stereo not drawn), the pIC50 is 4.40 in [18], 4.70 in [1] and 4.70 in [22]. The compound also had a pKd in data set [19] of 4.92.
As for `COc1ccc(C(Sc2ccc(Cl)cc2)c2cccnc2)cc1` (stereo not drawn), the pIC50 in [18] is 4.40; in data set [1], 4.92; in data set [22], 4.40.
As to `COc1ccc(C(Sc2nc3ccccc3s2)c2cccnc2)cc1` (stereo not drawn), the figures for the pIC50 in data set [18], in data set [1] and in data set [22] were 4.46, 4.92 and 4.40, respectively. Further, in data set [19], the negative-log Kd (pKd) is 4.85.

One may read the pIC50 as −log10 of the IC50, conventionally taken in molar units. For orientation: pKd means the negative decadic logarithm of the Kd, by convention in mol/L.

Values taken from ChEMBL document CHEMBL1153556, “Antiplasmodial activity of [(aryl)arylsulfanylmethyl]Pyridine” (Antimicrob Agents Chemother, 2008).
